Assay results taken from the EternaBench riboswitch data.

System: MS2 coat protein
Test: apparent Kd, MS2 coat protein; higher = weaker binding; RNA-MaP array; FMN 200 µM where present
Procedure, shortened: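 Stalled E. coli RNA polymerase transcribed the designs on Illumina sequencing-chip clusters. SNAP-549-labelled MS2 coat protein was titrated from 0.7 or 1.5 nM, doubling to 3 µM, without and then with constant ligand, in 100 mM Tris-HCl pH 7.5, 80 mM KCl, 4 mM MgCl2, BSA, DTT, yeast tRNA and Tween-20. Per-cluster binding curves were fitted to green signal normalised to red-channel RNA signal and control-cluster median Fmax. The apparent Kd is the median of the filtered fits.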

[1] = designed as: OFF switch for flavin mononucleotide, no ligand
[2] = ligand present: flavin mononucleotide, designed as: OFF switch for flavin mononucleotide
[3] = designed as: ON switch for flavin mononucleotide, no ligand
[4] = ligand present: flavin mononucleotide, designed as: ON switch for flavin mononucleotide

| Sequence | apparent Kd [1] | apparent Kd [2] | apparent Kd [3] | apparent Kd [4] |
| --- | --- | --- | --- | --- |
| GGAUAGGACAGAGGAUAUACCGAUAGGAUCUACUAUCGAACAAUCCUCACAUGAGGAUCACCCAUGUAGAAGGCUGUCCUAUCG | 23.9 nM | 274 nM |  |  |
| GGAUAGGACAGAGGAUAUACGCGCUAGAGAUACUAGCAAAAUUUCCUCACAUGAGGAUCACCCAUGUAGAAGGCUGUCCUAUCG | 20.1 nM | 580 nM |  |  |
| GGAUAGGACAGAGGAUAUACGGAUAGGAUCUACUAUCUUCUUCAAAUAACAUGAGGAUCACCCAUGUAGAAGGCUGUCCUAUCG | 16 nM | 31.9 nM |  |  |
| GGAUAGGACAGAGGAUAUACGUGCCAGAGAUACUAGCAAAAUUUCCUCACAUGAGGAUCACCCAUGUAGAAGGCUGUCCUAUCG | 33.6 nM | 293 nM |  |  |
| GGAUAGGACAGAGGAUAUACGUGCUAGACAUACUAGCAAAAUUUCCUCACAUGAGGAUCACCCAUGUAGAAGGCUGUCCUAUCG | 18.7 nM | 440 nM |  |  |
| GGAUAGGACAGAGGAUAUACGUGCUAGAGAUACGAGCAAAAUUUCCUCACAUGAGGAUCACCCAUGUAGAAGGCUGUCCUAUCG | 32.5 nM | 578 nM |  |  |
| GGAUAGGACAGAGGAUAUACGUGCUAGAGAUACUAGCAAAAUUUCCUCACAUGAGGAUCACCCAUGUAGAAGGCUGUACUAUCG | 15.2 nM | 202 nM |  |  |
| GGAUAGGACAGAGGAUAUACGUGCUAGAGAUACUAGCAAAAUUUUCUCACAUGAGGAUCACCCAUGUAGAAGGCUGUCCUAUCG | 5.08 nM | 17.4 nM |  |  |
| GGAUAGGAUAGAGGAUAUACGUGCUAGAGAUACUAGCAAAAUUUCCUCACAUGAGGAUCACCCAUGUAGAAGGCUGUCCUAUCG | 10.6 nM | 193 nM |  |  |
| GGAUAGGGCAGAGGAUAUACGUGCUAGAGAUACUAGCAAAAUUUCCUCACAUGAGGAUCACCCAUGUAGAAGGCUGUCCUAUCG | 14.1 nM | 464 nM |  |  |
| GGAUCCAUCACAGGAUAUGCUGGACUUUGUCCAGCAGAAGGGUGAACAUGAGGAUCACCCAUGUAAAAGGAUCCUAUAUUUAAU |  |  | 124 nM | 24.9 nM |
| GGAUCGAAUGUGAGGAUAUGCAGGUCCUUGGAUCUGCAGAAGGCACAUGAGGAUCACCCAUGUGACCAAGAUCC | 50 nM | 548 nM |  |  |
| GGAUCGAAUGUGAGGAUAUGCUGGUCCUUGGAUCAGCAGAAGGCACAUGAGGAUCACCCAUGUGACCUAGAUCC | 32.7 nM | 430 nM |  |  |
| GGAUCGAAUGUGAGGAUAUGCUGGUCCUUGGAUCAGCAGAAGGCACAUGAGGAUCACCCAUGUGUUCCCGGUCC | 79.5 nM | 716 nM |  |  |
| GGAUCGAGUGUGAGGAUAUGCUGGUCCUUGGAUCAGCAGAAGGCACAUGAGGAUCACCCAUGUGAAGACGAUCC | 23.6 nM | 187 nM |  |  |
| GGAUCGAGUGUGAGGAUAUGCUGGUCCUUGGAUCAGCAGAAGGCACAUGAGGAUCACCCAUGUGAAGACGGUCC | 32.3 nM | 201 nM |  |  |
| GGAUCGAGUGUGAGGAUAUGCUGGUCCUUGGAUCAGCAGAAGGCACAUGAGGAUCACCCAUGUGAAUACGGUCC | 24 nM | 165 nM |  |  |
| GGAUCGUAUGUCAGGAUAUACCACUGGAUACAGUGGUAGAAGGGACAUGAGGAUCACCCAUGUUCUAUCGAUCC | 15.9 nM | 20.4 nM |  |  |
| GGAUGACAAAGUCAUCCCUGACGGACAUGAGGAUCACCCAUGUAGGAUAUGCUACUCAAAGAGUAGCAGAAGGACAUGUGUCUU | 35.5 nM | 206 nM |  |  |
| GGAUGACAAAGUCAUCCUAUUCGAACAUGAGGAUCACCCAUGUAGGAUAUGGUACUCAAAGAGUACCAGAAGGACAUGUGCUUU | 36.2 nM | 127 nM |  |  |
| GGAUGAUUAAUAGGAUAUUAGUUGUAAAAUGGUUAAGAAGGAUUAAUGAUUUAAACGACCAGUUACAUGAGGAUCACCCAUGUA |  |  | 21.6 nM | 18.9 nM |

| Sequence | apparent Kd [1] | apparent Kd [2] | apparent Kd [3] | apparent Kd [4] |
| --- | --- | --- | --- | --- |
| GGAUUACAUGAGGAUCACCCAUGUGAGGAUAUCGAUGUCCCUAGGAGCGUGCGGGACUCGAGAAGGCACUUGGA | 39.7 nM | 234 nM |  |  |
| GGAUUACAUGAGGAUCACCCAUGUGAGGAUAUCGAUGUCCCUUGGCGCGUGCGGGACUCGAGAAGGCACUUGGA | 47.8 nM | 248 nM |  |  |
| GGAUUACAUGAGGAUCACCCAUGUGAGGAUAUCGAUGUCCUCAAUCAAGUGCGGGACUCGAGAAGGCACUUGGA | 70.3 nM | 30.9 nM |  |  |
| GGAUUACAUGAGGAUCACCCAUGUGAGGAUAUCGAUGUCCUGUAAUUCGUGCGGGACUCGAGAAGGCACUUGGA | 51.3 nM | 168 nM |  |  |
| GGAUUUCCUGAGGAUAUUGCAUCACCCGAUUUAUAAGAAGGCAGAACAUGAGGAUCACCCAUGUGGGUCUCCGG | 18.9 nM | 23.1 nM |  |  |
| GGCAAUAUGUAGGAUAUCGUAUCGGAAACGAUACGAGAAGGGCAAACAUGAGGAUCACCCAUGUUCUUCAAGCC | 13 nM | 16.6 nM |  |  |
| GGCACACAUGAGGAUCACCCAUGUGAGGAUAUGGUGCGAUCGUCGAAAGACGAUAGCACCAGAAGGCACAUGCC | 18.2 nM | 39.5 nM |  |  |
| GGCCCGGGAGGAUAUACAUGAGGAUCACCCAUGUGCGGGCCCGGGAUCCCGGGCCCGUGUAGAAGGCCCGGGCC | 13.4 nM | 16.5 nM |  |  |
| GGCCUGUUAGGAUAUUAGUAGUAGUCAGAAUAGACUAUUACUGAGAAGGAACAUGAGGAUCACCCAUGUUGGCC | 16.5 nM | 19.3 nM |  |  |
| GGCGAACGGGCUUACAUGAGGAUCACCCAUGUAGACUCAUGGUAGGAUAUGCUGAACAAAGUUCAGCAGAAGGGCCGGUGAGCU |  |  | 86.6 nM | 46.3 nM |
| GGCGGACGAAACAUGAGGAUCACCCAUGUGUUAUAAUUAAUAUAGGAUAUGUUUAUACUUUUUGGGCAGAAGGAUGAUAAUGCC |  |  | 18.5 nM | 16.2 nM |
| GGCGGAGACGUUAACAUGAGGAUCACCCAUGUCGAAGGAGAUGAGGAUAUCGCAUACGAUGUAUGUGAGAAGGCAUGGUCUGCC |  |  | 30 nM | 10.6 nM |
| GGCGGCGGACAAGGAUAUAAGACGCGGACCAAAUUAGAAGGUGUCAUCUGGCAAUGCGAAAGCAGACAUGAGGAUCACCCAUGU |  |  | 78.9 nM | 72.7 nM |
| GGCGGGCGGGAGGAUAUUCGGGCUGUUUGGCUUGGAGAAGGCUCGACAUGAGGAUCACCCAUGUUUGGGUCGUC | 18 nM | 37.8 nM |  |  |
| GGCGGUAAUGAGAAGGGUCACAUGAGGAUCACCCAUGUGCUCUUCGCCGUGACAGGAUAUCAUUGCCGUCAGGUUAGAUUUUUG | 7.99 nM | 25.4 nM |  |  |
| GGCGGUCGGGAGGAUAUUCGGGCUGUUUGGCUUGGAGAAGGCUCGACAUGAGGAUCACCCAUGUAAGUGUUCUU | 376 nM | 406 nM |  |  |
| GGGAAGGGCGGAGGAUAUCGACAUGAGGAUCACCCAUGUAUCACCCAUGUAUGAGAAGGUUGGAAGGAUUAAAACGUGAGGGUC | 57.6 nM | 44.3 nM |  |  |
| GGGCAAAAGUAGAAGGGAUAUACGAAAAGUAUAUCAGGAUAUACAUGAGGAUCACCCAUGUUCUGAAAGUGAAAAUCCUCCCUA | 40.8 nM | 317 nM |  |  |
| GGGCAACAUGAGGAUCACCCAUGUGAGGAUAUGGGCCCGGGCCCGAAAGGGCCCGGGCCCAGAAGGCACAGCCC | 17.9 nM | 17.1 nM |  |  |
| GGGCCCGGAGGAUAUACAAUUUUGGGCCGAAAGGCCCGGGUACAUGAGGAUCACCCAUGUAGAAGGCCGGGUUU | 31.9 nM | 311 nM |  |  |
| GGGCCCGGUGUGAGGAUAUUGGGUCUGAAAGGGCUCGAGAAGGCACAUGAGGAUCACCCAUGUAAGCCGGGCCC | 16.7 nM | 13.7 nM |  |  |
